Results: the array DNA melting data of Ke et al. (doi:10.1101/2024.01.08.574731)

What was measured:
[1] = folding enthalpy; higher = less favourable; fluorescence melt of hairpins on a sequencing array, two-state fit; conditions: sodium 0.088 M
In short: (§1)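 Folding enthalpy and melting temperature come from bootstrapped two-state fits to Cy3 fluorescence of library hairpins carrying annealed Cy3 and quencher oligos on a sequenced MiSeq flow cell. Imaging was done in 50 mM Na-HEPES pH 8.0, 25 mM NaCl, stepping by 2.5 °C up to 60 °C, and signals were normalised to pre-quench Cy3 and to control constructs. Results of four replicates were combined by inverse variance, and fitted temperatures were raised by 9.35 °C to match UV melts.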

[2] = melting temperature; fluorescence melt of hairpins on a sequencing array, two-state fit, raised by 9.35 °C to match UV melts; conditions: sodium 0.088 M
In short: as §1

Row | Sequence | folding enthalpy [1] | Tm [2]
1 | GACAACGAAAGTTGTGTC ((((((....)))..))) | -14.7 kcal/mol | 50.6 °C
2 | GACAACGAAAGTTTCGTC ((((((....)))..))) | -14.1 kcal/mol | 32.8 °C
3 | GACAACGGAAACGCTGTC ((((.((....)).)))) | -34.7 kcal/mol | 45.6 °C
4 | GACAAGCCGAAAGGCGTC (((..(((....)))))) | -9.16 kcal/mol | 42.3 °C
5 | GACAATCCGAAAGGAGTC (((..(((....)))))) | -17.2 kcal/mol | 32.7 °C
6 | GACAATGGAAACATTGCC (.(((((....))))).) | -18.6 kcal/mol | 38.2 °C
7 | GACAATGGAAACATTGTC (((((((....))))))) | -47.7 kcal/mol | 57 °C
8 | GACAATGGAAACGTTGTC (((((.(....).))))) | -34.7 kcal/mol | 46.5 °C
9 | GACACACGAAAGTGGGTC (((.(((....))).))) | -37.8 kcal/mol | 67.6 °C
10 | GACACACGAAAGTGGTC (((.(((....)))))) | -20.7 kcal/mol | 49.7 °C
11 | GACACAGGAAACTATGTC ((((.((....)).)))) | -24.5 kcal/mol | 29.9 °C
12 | GACACAGGAAACTGCGTC (((.(((....))).))) | -23.4 kcal/mol | 45.3 °C
13 | GACACCCGAAAGGGAGTC (((.(((....))).))) | -29.6 kcal/mol | 57.5 °C
14 | GACACCGAAAGGTCAGTC ((((((....)))..))) | -12.5 kcal/mol | 35.9 °C
15 | GACACCGAAAGGTGGGTC ((((((....)))..))) | -11.2 kcal/mol | 65.5 °C
16 | GACACCGAAAGGTTTGTC ((((((....)))..))) | -15.1 kcal/mol | 38.3 °C
17 | GACACCGCGAAAGCGGTC (((..(((....)))))) | -6.65 kcal/mol | 35.4 °C
18 | GACACCGGAAACGACGTC (((..((....))..))) | -21.9 kcal/mol | 29.4 °C
19 | GACACGACGAAAGTCGTC (((..(((....)))))) | -6.1 kcal/mol | 34.4 °C
20 | GACACGGCGAAAGCCGTC (((..(((....)))))) | -6.25 kcal/mol | 32.9 °C
21 | GACACGGGAAACCGTACC (..((((....))))..) | -8.11 kcal/mol | 27.9 °C
22 | GACACGGGAAACCGTATC ((.((((....)))).)) | -14.5 kcal/mol | 35.2 °C
23 | GACAGAGGAAACTCCGTC (((.(((....))).))) | -18.3 kcal/mol | 35 °C

Row | Sequence | folding enthalpy [1] | Tm [2]
24 | GACAGCGAAAGCTAGGTC ((((((....)))..))) | -18.4 kcal/mol | 39.4 °C
25 | GACAGCGAAAGCTCCGTC ((((((....)))..))) | -9.29 kcal/mol | 34.4 °C
26 | GACAGCGAAAGCTGGTC ((((((....))).))) | -11.8 kcal/mol | 55 °C
27 | GACAGCGGAAACACTGTC (((((.(....).))))) | -33.4 kcal/mol | 46.6 °C
28 | GACAGCGGAAACGCCGTC (((.(((....))).))) | -18.6 kcal/mol | 50.6 °C
29 | GACAGCGGAAACGTTGTC ((((.((....)).)))) | -37.2 kcal/mol | 51.9 °C
30 | GACAGGCGAAAGCCGTC (((.(((....)))))) | -11.3 kcal/mol | 64.9 °C
31 | GACAGGGAAACCTGTC ((((((....)))))) | -37.8 kcal/mol | 58.9 °C
32 | GACAGGGGAAACCCTGCC (.(((((....))))).) | -13.8 kcal/mol | 46.4 °C
33 | GACAGTGAAAACTGTC ((((((....)))))) | -28.6 kcal/mol | 56.4 °C
34 | GACATACGAAAGTAAGTC (((.(((....))).))) | -29.7 kcal/mol | 42.7 °C
35 | GACATAGCGAAAGCTGTC (((..(((....)))))) | -20.5 kcal/mol | 47.1 °C
36 | GACATAGGAAACTATGTC (((((((....))))))) | -35.6 kcal/mol | 53.5 °C
37 | GACATAGGAAACTGTGTC ((((.((....)).)))) | -40.5 kcal/mol | 44.4 °C
38 | GACATCCGAAAGGACGTC (((.(((....))).))) | -37 kcal/mol | 49 °C
39 | GACATCGGAAACGGTGTC ((((.((....)).)))) | -47 kcal/mol | 52.2 °C
40 | GACATGGAAACATGTC ((((((....)))))) | -38.2 kcal/mol | 56 °C
41 | GACATTGGAAACAACGTC (((.(((....))).))) | -23.2 kcal/mol | 34 °C
42 | GACCAAACGAAAGTTGTC (((..(((....)))))) | -13.8 kcal/mol | 31 °C
43 | GACCAACCGAAAGGTGTC (((..(((....)))))) | -13 kcal/mol | 35.5 °C
44 | GACCAAGCGAAAGCTGTC (((..(((....)))))) | -13.5 kcal/mol | 37.2 °C
45 | GACCAAGGAAACTTGGCC (.(((((....))))).) | -16.6 kcal/mol | 41.7 °C
46 | GACCAAGGAAACTTGGTC (((((((....))))))) | -35.8 kcal/mol | 60.5 °C

Row | Sequence | folding enthalpy [1] | Tm [2]
47 | GACCACGAAAGTGGTGTC ((((((....)))..))) | -12.2 kcal/mol | 55.4 °C
48 | GACCACGGAAACATGGCC (.(((.(....).))).) | -9.89 kcal/mol | 24.4 °C
49 | GACCACGGAAACATGGTC (((((.(....).))))) | -35.5 kcal/mol | 43.4 °C
50 | GACCAGCGAAAGCTCGTC (((.(((....))).))) | -18.6 kcal/mol | 42.4 °C
51 | GACCAGGAAACTGGTC ((((((....)))))) | -39 kcal/mol | 63.4 °C
52 | GACCAGGGAAACCTGGCC (.(((((....))))).) | -15.2 kcal/mol | 45.5 °C
53 | GACCATGCGAAAGCAGTC (((..(((....)))))) | -10.6 kcal/mol | 30.2 °C
54 | GACCATGGAAACACGGTC ((((.((....)).)))) | -31.7 kcal/mol | 42.5 °C
55 | GACCATGGAAACATGGCC (.(((((....))))).) | -15.2 kcal/mol | 46 °C
56 | GACCCAACGAAAGTTGTC (((..(((....)))))) | -10.5 kcal/mol | 29 °C
57 | GACCCACGAAAGTGAGTC (((.(((....))).))) | -31.2 kcal/mol | 51.2 °C
58 | GACCCCCGAAAGGGGTC (((.(((....)))))) | -19.9 kcal/mol | 67.5 °C
59 | GACCCCGAAAGGGGAGTC ((((((....)))..))) | -9.87 kcal/mol | 44.6 °C
60 | GACCCCGAAAGGGGGGTC ((((((....)))..))) | -13.3 kcal/mol | 67.4 °C
61 | GACCCCGAAAGGGTAGTC ((((((....)))..))) | -15 kcal/mol | 44.4 °C
62 | GACCCCGCGAAAGCGGTC (((..(((....)))))) | -5.92 kcal/mol | 28 °C
63 | GACCCCGGAAACGAGGCC (.((.((....)).)).) | -15 kcal/mol | 27.5 °C
64 | GACCCCGGAAACGAGGTC ((((.((....)).)))) | -36.9 kcal/mol | 48 °C
65 | GACCCCGGAAACGGAGTC (((.(((....))).))) | -31.4 kcal/mol | 47.2 °C
66 | GACCCGCGAAAGCGCGTC (((.(((....))).))) | -21.9 kcal/mol | 47.8 °C
67 | GACCCGGGAAACCAGGCC (.((.((....)).)).) | -10.8 kcal/mol | 24.7 °C
68 | GACCCGGGAAACCAGGTC ((((.((....)).)))) | -27.5 kcal/mol | 45.8 °C
